Our source for the IC50 values is ChEMBL document CHEMBL1140898, “Targeting the fatty acid biosynthesis enzyme, beta-ketoacyl-acyl carrier protein synthase III (PfKASIII), in the identification of novel antimalarial agents” (J Med Chem, 2009).

A value given as a limit tells only on which side of the number the result lay.

What is called IC50 is the concentration needed to halve the response being measured.

The test system of the first assay is Plasmodium falciparum. The assay is described as follows: Antimalarial activity against […] by [3H]hypoxanthine uptake. The class given is functional, organism-based.
`Oc1ccc(S)cc1Cl` gave an IC50 of 5.2 µM.
Take `O=c1ss/c(=N\c2ccccc2)n1-c1ccccc1`: half-maximal inhibition (IC50) was put at 8 µM.
Still for that read-out and setting: in the case of `Cc1ccc(SSSc2ccc(C)cc2)cc1` it was 1.5 µM.
`CCOC(=O)c1cnccc1C` yielded an IC50 of more than 49.9 µM.
On to `O=C(O)c1ccc(NS(=O)(=O)c2ccccc2)cc1O`, for which the IC50 is more than 12.7 µM.
Regarding `C=C/C(C)=C/[C@@]1(C)SC(=O)C(C)=C1O` [THIOLACTOMYCIN], the 50% inhibitory concentration (IC50) came out at 50 µM.
The same measure, in the same setting: for `O=[N+]([O-])c1c(Cl)sc(Cl)c1S(=O)(=O)Nc1ccc(C(F)(F)F)cc1` the value was 15.4 µM; for `C/C(=C/C(=O)OC(C)c1ccccc1)OP1(=O)OC(C)C(C)O1` (configuration not stated), 20.4 µM; for `Nc1ccc(S(=O)(=O)c2cc(O)c3ccccc3c2O)c(Cl)c1`, 0.01 µM.
Still for that read-out and setting: for `O=[N+]([O-])c1cc(S(=O)(=O)Nc2cc(C(F)(F)F)cc(C(F)(F)F)c2)sc1Nc1cc(C(F)(F)F)cc(C(F)(F)F)c1` the value was 10.3 µM; for `Clc1ccc(SSSc2ccc(Cl)cc2)cc1`, 2.5 µM.
The same measure, in the same setting: in the case of `Oc1ccc(Cl)cc1SSc1cc(Cl)ccc1O` it was 12.4 µM.
Consider `Oc1c(Cl)cc(SSc2cc(Cl)c(O)c(Cl)c2Cl)c(Cl)c1Cl`, for which the IC50 turned out to be 3.9 µM.
`O=C(CN1CCN(c2ccc(CO)c(Br)c2)CC1)c1ccc([N+](=O)[O-])o1`: the IC50 turned out to be 8.9 µM.
Turning to `C/C=C/CCCCCCCC(=O)NS(=O)(=O)c1ccc(N)cc1`, the IC50 was more than 49.9 µM.
In the case of `Oc1ccccc1SSc1ccccc1O`, the IC50 worked out at 14.9 µM.
In turn, `CC(CN)CCC(C)(O)C(N)=O` (configuration not stated) gave an IC50 of 24.7 µM.
In turn, `O=S(=O)(Nc1ccc(C(F)(F)F)cc1)c1cc(Cl)sc1Cl` showed an IC50 of more than 49.9 µM.
`Oc1ccc(Cl)cc1Sc1cc(Cl)ccc1O` [FENTICLOR]: half-maximal inhibition (IC50) was put at 20.5 µM.
`Oc1ccc(Sc2ccc(O)cc2O)c(O)c1`: the IC50 was more than 49.9 µM.
`COc1ccc(C(=O)CSS(=O)(=O)c2ccccc2)cc1` returned an IC50 of 22.5 µM.
Same read-out and setting: for `Oc1ccc(Cl)cc1SSSc1cc(Cl)ccc1O` the value was 2.3 µM.

Test system in the next assay: not listed separately
Put plainly: Inhibition of Plasmodium falciparum KAS3 expressed in Escherichia coli assessed as transfer of [1-14C]acetyl-CoA to [1-14C]acetyl-ACP. A digest of the protocol: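 Recombinant 6xHIS-tagged P. falciparum KASIII and 6xHIS-ACP expressed in E. coli and purified. Radiometric filter assay of [1-14C]-acetyl-CoA transfer to ACP, 25 min at 37 °C, quenched with 10% TCA. Product captured on P81 cellulose filters, washed with TCA and counted by scintillation. […] IC50 by variable-slope nonlinear regression, curves accepted at R2 >0.80.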
On to `Oc1ccc(S)cc1Cl`, for which the IC50 came to 2.8 µM.
In the case of `O=c1ss/c(=N\c2ccccc2)n1-c1ccccc1`, the IC50 was 0.5 µM.
For `Cc1ccc(SSSc2ccc(C)cc2)cc1`, the IC50 was determined as 1.4 µM.
Regarding `CCOC(=O)c1cnccc1C`, the IC50 was determined as 4.9 µM.
On to `O=C(O)c1ccc(NS(=O)(=O)c2ccccc2)cc1O`, for which the IC50 is 5 µM.
For the compound `C=C/C(C)=C/[C@@]1(C)SC(=O)C(C)=C1O` [THIOLACTOMYCIN], the IC50 was more than 330 µM.
On to `O=[N+]([O-])c1c(Cl)sc(Cl)c1S(=O)(=O)Nc1ccc(C(F)(F)F)cc1`, for which the IC50 is 0.28 µM.
Regarding `C/C(=C/C(=O)OC(C)c1ccccc1)OP1(=O)OC(C)C(C)O1` (configuration not stated), the IC50 turned out to be 25.8 µM.
In the case of `Nc1ccc(S(=O)(=O)c2cc(O)c3ccccc3c2O)c(Cl)c1`, the IC50 came to 0.13 µM.
As to `O=[N+]([O-])c1cc(S(=O)(=O)Nc2cc(C(F)(F)F)cc(C(F)(F)F)c2)sc1Nc1cc(C(F)(F)F)cc(C(F)(F)F)c1`, the IC50 stood at 5.2 µM.
Regarding `Clc1ccc(SSSc2ccc(Cl)cc2)cc1`, the IC50 came out at 0.63 µM.
As for `Oc1ccc(Cl)cc1SSc1cc(Cl)ccc1O`, the IC50 worked out at 0.14 µM.
As for `Oc1c(Cl)cc(SSc2cc(Cl)c(O)c(Cl)c2Cl)c(Cl)c1Cl`, the IC50 is 0.24 µM.
As for `O=C(CN1CCN(c2ccc(CO)c(Br)c2)CC1)c1ccc([N+](=O)[O-])o1`, the IC50 turned out to be 3.2 µM.
As to `C/C=C/CCCCCCCC(=O)NS(=O)(=O)c1ccc(N)cc1`, the IC50 was more than 1000 µM.
With `Oc1ccccc1SSc1ccccc1O`, the IC50 is 1.9 µM.
As to `CC(CN)CCC(C)(O)C(N)=O` (configuration not stated), the IC50 stood at 0.24 µM.
Turning to `O=S(=O)(Nc1ccc(C(F)(F)F)cc1)c1cc(Cl)sc1Cl`, the IC50 was found to be 2.2 µM.
As to `Oc1ccc(Cl)cc1Sc1cc(Cl)ccc1O` [FENTICLOR], the IC50 was determined as 3.1 µM.
On to `Oc1ccc(Sc2ccc(O)cc2O)c(O)c1`, for which the IC50 is 10.8 µM.
With `COc1ccc(C(=O)CSS(=O)(=O)c2ccccc2)cc1`, the IC50 came to 1.5 µM.
On to `Oc1ccc(Cl)cc1SSSc1cc(Cl)ccc1O`, for which the IC50 amounted to 0.53 µM.

Test system in another assay: not listed separately
The assay is described as follows: Cytotoxicity against mouse J774.G8 cells after 72 hrs by MTS assay. In kind it is cell-based. A digest of the protocol: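 Murine J774 macrophage subclone G8 grown in DMEM with 10% fetal calf serum, 2 mM L-glutamine, 50 μg/mL gentamicin, 5% CO2, 37 °C. Seeded at 1 × 10^4 cells/well and left 24 h. Compound dilutions in medium or vehicle added, then 72 h exposure. MTS tetrazolium added for 1–2 h at 37 °C, OD read at 490 nm. Vehicle control values subtracted.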
Turning to `O=C(O)c1ccc(NS(=O)(=O)c2ccccc2)cc1O`, the IC50 was more than 2540 µM.

The test system of the next assay is Plasmodium falciparum. The assay is described as follows: Antimalarial activity against […] by [3H]hypoxanthine uptake. In kind it is functional, organism-based.
Consider `Oc1ccc(S)cc1Cl`, for which the IC50 came to 4.7 µM.
On the same count and under the same terms, in the case of `O=c1ss/c(=N\c2ccccc2)n1-c1ccccc1` it was 8 µM.
In the case of `Cc1ccc(SSSc2ccc(C)cc2)cc1`, the IC50 was 1.4 µM.
`CCOC(=O)c1cnccc1C` had an IC50 of more than 49.9 µM.
The compound `O=C(O)c1ccc(NS(=O)(=O)c2ccccc2)cc1O` yielded an IC50 of more than 12.7 µM.
Compound `C=C/C(C)=C/[C@@]1(C)SC(=O)C(C)=C1O` [THIOLACTOMYCIN] registered an IC50 of 50 µM.
Regarding `O=[N+]([O-])c1c(Cl)sc(Cl)c1S(=O)(=O)Nc1ccc(C(F)(F)F)cc1`, half-maximal inhibition (IC50) required 16.4 µM.
The compound `C/C(=C/C(=O)OC(C)c1ccccc1)OP1(=O)OC(C)C(C)O1` (configuration not stated) yielded an IC50 of more than 49.9 µM.
Consider `Nc1ccc(S(=O)(=O)c2cc(O)c3ccccc3c2O)c(Cl)c1`, for which the IC50 is 5.5 µM.
Turning to `O=[N+]([O-])c1cc(S(=O)(=O)Nc2cc(C(F)(F)F)cc(C(F)(F)F)c2)sc1Nc1cc(C(F)(F)F)cc(C(F)(F)F)c1`, the IC50 was 11.4 µM.
In turn, `Clc1ccc(SSSc2ccc(Cl)cc2)cc1` returned an IC50 of 2.1 µM.
`Oc1ccc(Cl)cc1SSc1cc(Cl)ccc1O` had an IC50 of 12 µM.
Turning to `Oc1c(Cl)cc(SSc2cc(Cl)c(O)c(Cl)c2Cl)c(Cl)c1Cl`, it took 5.5 µM to reach half-maximal inhibition (IC50).
Regarding `O=C(CN1CCN(c2ccc(CO)c(Br)c2)CC1)c1ccc([N+](=O)[O-])o1`, the concentration for half-maximal inhibition (IC50) was determined as 8.9 µM.
Still for that read-out and setting: for `C/C=C/CCCCCCCC(=O)NS(=O)(=O)c1ccc(N)cc1` the value was more than 49.9 µM; for `Oc1ccccc1SSc1ccccc1O`, 15 µM.
`CC(CN)CCC(C)(O)C(N)=O` (configuration not stated): the midpoint of inhibition, the IC50, lay at 14.6 µM.
The same measure, in the same setting: in the case of `O=S(=O)(Nc1ccc(C(F)(F)F)cc1)c1cc(Cl)sc1Cl` it was more than 49.9 µM.
Turning to `Oc1ccc(Cl)cc1Sc1cc(Cl)ccc1O` [FENTICLOR], the IC50 was determined as 21.5 µM.
`Oc1ccc(Sc2ccc(O)cc2O)c(O)c1`: the IC50 was more than 49.9 µM.
In turn, `COc1ccc(C(=O)CSS(=O)(=O)c2ccccc2)cc1` displayed an IC50 of 22.5 µM.
For the compound `Oc1ccc(Cl)cc1SSSc1cc(Cl)ccc1O`, half-maximal inhibition (IC50) was put at 1.4 µM.
